{"data": "Experimental data from different studies", "target": "Protein kinase C epsilon type (PRKCE, Homo sapiens, UniProt Q02156)", "note": "Each line is one published result; the experiments were not run side by side."}
{"Compound": "COc1ccc(COc2ccc(Cc3cnc(N)nc3N)cc2OC)cc1", "effect on": "cell-free assay", "concentration": "0.5 µM", "measurement": "remaining signal", "result": "95.7%"}
{"Compound": "Cc1ccc(NC(=O)c2ccc(C)c(C(F)(F)F)c2)cc1C#Cc1nn(C2CCC(O)CC2)c2ncnc(N)c12 (centres unmarked)", "effect on": "cell-free assay", "concentration": "10 µM", "measurement": "remaining signal", "result": "117%"}
{"Compound": "CNCc1ccccc1-c1csc([C@H](C)Nc2nc(C)nc3cc(OC)c(OC)cc23)c1", "effect on": "cell-free assay", "method": "competition with immobilised ligand", "concentration": "1 µM", "measurement": "remaining binding", "result": "78%"}
{"Compound": "CN1CC(Oc2cnc(C#N)cc2-c2ccn3nc(NC(=O)C4CC4)cc3c2)C1", "effect on": "enzyme activity", "action": "inhibitor", "concentration": "1 µM", "measurement": "inhibition", "result": "6%"}
{"Compound": "O=C(Nc1cnn(-c2csc(C(=O)NC3COC3)c2)c1)Nc1ccccc1Cl", "effect on": "enzyme activity", "action": "inhibitor", "concentration": "5 µM", "measurement": "remaining activity", "result": "102%"}
{"Compound": "Cc1ccc(C(=O)NCc2ccsc2)cc1C#Cc1cn(C(C)C)c2ncnc(N)c12", "effect on": "enzyme activity", "action": "inhibitor", "concentration": "1 µM", "measurement": "activity vs control", "result": "104%"}
{"Compound": "CN(C)C[C@H]1CCn2c(c(C3=C(c4cn(C)c5ccccc45)C(=O)NC3=O)c3ccccc32)C1", "effect on": "cell-free assay", "concentration": "0.5 µM", "measurement": "remaining signal", "result": "2.73%"}
{"Compound": "CN([C@@H]1CCc2c(CC(=O)O)c3cc(S(C)(=O)=O)ccc3n2C1)S(=O)(=O)c1ccc(F)cc1", "effect on": "cell-free assay", "method": "competition with immobilised ligand", "concentration": "1 µM", "measurement": "remaining binding", "result": "87%"}
{"Compound": "CC(C)c1ccc(NC(=O)c2cccs2)c(-c2nc3ccccc3[nH]c2=O)c1", "effect on": "enzyme activity", "action": "inhibitor", "concentration": "1 µM", "measurement": "activity vs control", "result": "109%"}
{"Compound": "COc1cc(Cl)c(C(=O)N[C@@H](CN[C@H]2CC[C@@H](N)CC2)Cc2ccc(C#N)cc2)cc1-c1ccc(CN[C@H](C)c2ccc(C)cc2)o1", "effect on": "enzyme activity", "action": "inhibitor", "concentration": "1 µM", "measurement": "remaining activity", "result": "85%"}
{"Compound": "CC(C)(O)[C@H]1CC[C@H](Nc2ccc3ncc(-c4cccc(C(F)(F)F)c4)n3n2)CC1", "effect on": "enzyme activity", "action": "inhibitor", "concentration": "1 µM", "measurement": "remaining activity", "result": "60.1%"}
{"Compound": "O=C(Nc1cccnn1)N1CC(C/C=C/c2cncc(Oc3ccc(C(F)(F)F)cn3)n2)C1", "effect on": "cell-free assay", "method": "competition with immobilised ligand", "concentration": "1 µM", "measurement": "remaining binding", "result": "100%"}
{"Compound": "Cn1cncc1C1=CN(c2ncnc3[nH]cnc23)CCS1", "effect on": "enzyme activity", "action": "inhibitor", "method": "radiometric", "concentration": "50 nM", "measurement": "inhibition", "result": "25.8%"}
{"Compound": "CN(C)c1ncnc(-c2ccc3nc(Nc4cc(CN5CCN(C(=O)CC(F)(F)F)CC5)ccn4)[nH]c3c2)c1Cl", "effect on": "cell-free assay", "method": "competition with immobilised ligand", "concentration": "1 µM", "measurement": "remaining binding", "result": "100%"}
{"Compound": "C=CC(=O)Nc1cc(Nc2nccc(Nc3cc(Cl)c(F)cc3C(C)(C)O)n2)c(OC)cc1N1CC[C@@H](N(C)C)C1", "effect on": "enzyme activity", "action": "inhibitor", "concentration": "1 µM", "measurement": "inhibition", "result": "2%"}
{"Compound": "Nc1c(C(=O)NCc2ccc(C(=O)NCCCC3CCCCC3)cc2)cnn1-c1ccccc1", "effect on": "cell-free assay", "method": "competition with immobilised ligand", "concentration": "0.1 µM", "measurement": "remaining binding", "result": "100%"}
{"Compound": "CCN(CC)CCNC(=O)c1c(C)[nH]c(/C=C2\\C(=O)Nc3ccc(F)cc32)c1C", "effect on": "enzyme activity", "action": "inhibitor", "concentration": "10 µM", "measurement": "inhibition", "result": "21%"}
